# Assay outcomes as filed in PubChem BioAssay.
# FXIIa inh 1536 – human FXIIa protease inhibitors, primary screen, biochemical, 1536-well | Coagulation factor XII (Homo sapiens), P00748 | purified FXIIa, Boc-QGR-AMC fluorogenic substrate, 2 h | inhibition, % at 5 µM | 220,000 compounds, 0.3% hits | AID 800, 2007; in the data active means inhibition above about 40%;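 further: 0% = enzyme with no compound and 100% = blank without enzyme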
# Target sequence (P00748 20-372 limits assumed): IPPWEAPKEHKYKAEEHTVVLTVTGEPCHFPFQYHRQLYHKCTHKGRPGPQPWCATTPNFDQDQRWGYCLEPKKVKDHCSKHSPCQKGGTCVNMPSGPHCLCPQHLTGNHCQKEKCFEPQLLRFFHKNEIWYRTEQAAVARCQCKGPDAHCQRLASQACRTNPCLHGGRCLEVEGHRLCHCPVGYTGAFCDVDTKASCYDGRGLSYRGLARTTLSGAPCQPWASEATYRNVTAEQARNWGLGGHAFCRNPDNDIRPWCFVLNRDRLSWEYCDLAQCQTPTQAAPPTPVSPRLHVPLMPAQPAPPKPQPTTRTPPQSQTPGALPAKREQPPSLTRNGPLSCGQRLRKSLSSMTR
# Target sequence (P00748 373-615 limits assumed): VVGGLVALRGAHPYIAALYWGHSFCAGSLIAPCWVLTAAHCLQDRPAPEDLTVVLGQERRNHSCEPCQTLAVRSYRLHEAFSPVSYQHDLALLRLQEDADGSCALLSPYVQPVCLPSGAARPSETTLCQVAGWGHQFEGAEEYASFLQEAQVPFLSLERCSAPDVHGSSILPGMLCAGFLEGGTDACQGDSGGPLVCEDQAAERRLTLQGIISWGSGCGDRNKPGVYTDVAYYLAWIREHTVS
# KLK5 inh – human KLK5 protease inhibitors, primary screen, biochemical, 1536-well; AID 873, 2007; recombinant hK5, fluorogenic AMC substrate cleavage; Kallikrein-5 (Homo sapiens), Q9Y337; inhibition, % at 5 µM; 210,000 compounds, 0.59% hits;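 active means inhibition of 40% or more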;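 further: 0% = enzyme controls without compound and 100% = no-enzyme blanks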
# AHR act – AHR activators, primary screen, cell-based, luminescence, luciferase reporter, human; AHR-responsive luciferase reporter cells; 320,000 compounds, 2.5% hits; activation, % at 5 µM; in the data active means activation above about 47%;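 further: 0% = vehicle wells and 100% = reference agonist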
# FXIa inh 1536 – human FXIa protease inhibitors, primary screen, biochemical, 1536-well; 220,000 compounds, 0.14% hits; inhibition, % at 5 µM; purified FXIa, Boc-Glu-Ala-Arg-AMC fluorogenic substrate; AID 798, 2007;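 active means inhibition of at least 40%; inactive means inhibition below 40%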;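 further: fluorescence of freed AMC excited at 355 nm; 0% = enzyme without compound and 100% = no enzyme blank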
# STAT3 act – IL-6 driven STAT3 reporter potentiators, primary screen, U3A cells, luciferase, luminescence, MLSCN library. activation (% of control), % at 5.6 µM. IL-6 STAT3-luciferase reporter; 100% = signal with IL-6 EC80 alone. 190,000 compounds, 0.91% hits;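 active means activation above the screen-wide mean of compound activation plus 3 SD, cut at about 130% in these data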;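 further: 0% = background luminescence of wells with medium and substrate only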
#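 Material: human STAT1-deficient U3A cells with stable STAT3-luciferase reporter / Probe or stimulus: IL-6 stimulus at 33 ng/mL final / Schedule: 1 h compound pre-exposure, 6 h IL-6 stimulation, 37 °C / Technique: luminescence / Read-out basis: percent of IL-6-only median luminescence / Control set: IL-6-only high control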
# thrombin 1536 – human alpha-thrombin inhibitors, primary screen, counter-screen for coagulation protease inhibitor project, biochemical, 1536-well, fluorogenic AMC substrate; Boc-VPR-AMC fluorogenic substrate cleavage; inhibition, % at 5 µM; 220,000 compounds, 0.26% hits; AID 1046, 2008;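 active means inhibition at or above 40%; inactive means inhibition below 40%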;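 further: 0% = enzyme with no compound and 100% = wells without enzyme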
#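 Test system: human alpha-thrombin; medium: pH 7.5 Tris-saline with Tween 20; times: reaction at room temperature; signal: AMC fluorescence at 355 nm excitation and 460 nm emission; also added: Boc-VPR-AMC substrate, 15 µM final; dosing: one concentration per compound, 5 µM, with 0.2% DMSO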
# An asterisk follows results filed as active; · = not tested or not shown; ! = not confirmed by another sample. Sampled rows, rich in hits. Any-hit rate of the full collection: about 3.5%.
SMILES,FXIIa inh 1536,KLK5 inh,AHR act,FXIa inh 1536,STAT3 act,thrombin 1536
CCOc1cc(Br)cc(/C=N/NC(=O)c2cccnc2)c1O,·,·,34,·,·,·
C/C(CCc1oc2ccc(Br)cc2c1-c1ccc(C)o1)=N/O,16,-6,56*,9,87,3
CCOC(CNC(=O)C1CCN(S(=O)(=O)c2ccc3nc4c(c(C(=O)O)c3c2)CCCCC4)CC1)OCC,·,·,0,·,·,·
Cc1ccc2[nH]c(CNC(=O)c3ccc(F)cc3)cc2c1,·,·,65*,·,·,·
O=C(N/N=C1\SCC(=O)N1CCc1ccccc1)c1cccs1,3,0,51*,-4,98,-13
Cc1ccc2cc3c(nc2c1)OCC3,12,2,0,0,·,0
Cc1cc(N(C)C)c(C#N)c(NCc2ccccc2)n1,27,64*,9,3,109,19
O=C(Nc1ccc(F)cc1)c1cccnn1,·,·,51*,·,·,·
COc1ccc(Cl)cc1NC(=O)Nc1cnccn1,·,·,53*,·,·,·
CC(C)N(Cc1ccccc1)C(=O)COC(=O)/C=C/c1cnc2ccccc2n1,9,-3,2,-6,106,-3
CCCC(=O)Nc1cc(C)c(NC(=O)c2ccco2)cn1,·,·,-3,·,·,·
Cc1onc(-c2ccccc2Cl)c1C(=O)Oc1cccc2cccnc12,7,0,3,-6,98,-1
CCOC(=O)c1ccc(Nc2nc(C)cc(C)c2C#N)cc1,11,-3,6,0,93,0
COc1ccccc1CNC(=O)Cn1nnnc1CN(C)C(C)C,·,·,11,·,·,·
Fc1cccc(F)c1/C=C/c1ccc2ccccc2n1,5,-1,48*,-3,55,-4
Cn1c(C(=O)N2CCC(C(=O)NCc3ccccc3)CC2)cc2sccc21,·,·,0,·,·,·
COc1ccc(CCNC(=O)c2[nH]c(C)c(C(C)=O)c2C)cc1OC,-11,2,74*,-6,93,-4
O=c1c2ccccc2nc(/C=C/c2ccc(O)cc2)n1CCc1ccccc1,5,-5,72*,-9,97,-4
CC(Sc1nnc(NCc2ccccc2)s1)C(=O)Nc1ccc2c(c1)C(=O)c1ccccc1C2=O (stereo unspecified),26,-7,50*,19,106,-1
CCOC(=O)N1CCN(C(=O)CSc2nnc(CNC(=O)c3c(F)cccc3Cl)o2)CC1,22,42*,3,-1,98,13
O=C(c1ccc(S(=O)(=O)N2CCCCCC2)cc1)N1CCN(c2ccccc2)CC1,·,·,0,·,·,·
COc1ccc(NC(=O)c2cc3c(-c4ccc(OC)c(OC)c4)nn(C)c3s2)cc1OC,6,6,6,5,86,-1
COc1cc2c(cc1OC)CN(C(=O)c1cc(S(=O)(=O)N3CCOCC3)c(Cl)cc1Cl)CC2,·,·,11,·,·,·
CC(=O)NC(Cc1ccc(C)cc1)C(=O)NC1CCN(S(=O)(=O)c2ccccc2)CC1 (stereo unspecified),·,·,-1,·,·,·
Fc1ccc(SCCc2ccccn2)cc1,40*!,-2,-3,-1,·,-2
SMILES,FXIIa inh 1536,KLK5 inh,AHR act,FXIa inh 1536,STAT3 act,thrombin 1536
COc1ccc(OC)c(NC(=O)c2ccc(-c3cccs3)cc2)c1,5,-7,76*,-5,92,-2
Cc1ccc(/C=N/n2c(C3CCCCC3)n[nH]c2=S)cc1,·,·,-1,·,·,·
COc1ccc(CN2C(=O)c3ccccc3C2C(=O)NCCc2ccccc2)c(OC)c1 (stereo unspecified),4,-2,2,-6,92,-17
CN(CC(=O)Nc1n[nH]c(=S)s1)S(=O)(=O)c1cccc2cccnc12,·,·,8,·,·,·
Cc1ccc(C)c(C(=O)Cn2ncc(Cl)c(Cl)c2=O)c1,1,-3,3,-11,90,-6
COc1ccc(C(=O)N/C(=C\c2cn(C)c3ccccc23)C(=O)NCCCn2ccnc2)cc1,·,·,-1,·,·,·
O=C1c2cccnc2Oc2ccc(Cl)cc2N1Cc1ccc(F)cc1,14,44*,3,22,99,36
O=S(=O)(c1ccc(S(=O)(=O)N2CCCC2)cc1)N1CCCCCC1,44*,-14,1,19,109,-7
O=C(CSc1ccsc1[N+](=O)[O-])NCCc1ccc(Cl)cc1,5,-2,9,-3,109,-3
CCN(CC)P(=O)(Nc1ccccc1Br)c1ccc(N(C)C)cc1NC(=O)c1ccco1 (stereo unspecified),0,-4,4,1,124,7
Cc1cccc(Nc2nc(N)nc(CSc3nccn3C)n2)c1,18,0,75*,0,109,3
COc1ccc(S(=O)(=O)N2c3ccccc3NC(=O)CC2C)cc1 (stereo unspecified),·,·,0,·,·,·
O=C(CN(Cc1ccccc1F)C(=O)Cn1nnc(-c2cccs2)n1)NCC1CCCO1 (stereo unspecified),0,53*,0,-3,99,19
O=C(/C=C/c1cccs1)Nc1ccc(Br)cn1,21,-1,-5,22,133*,13
O=C(Nc1cc2nn(-c3ccccc3)nc2cc1Cl)c1ccco1,0,4,47*,2,145*,-6
Cc1cc(C)cc(OCC(=O)Nc2ccc(N3CCCC3)cc2)c1,45*,6,0,16,98,2
CCN(CC)Cc1c(C(=O)N/N=C/c2ccccn2)nnn1-c1nonc1N,·,·,7,·,·,·
COc1ccc(-n2c(SCC(N)=O)nc3sc4c(c3c2=O)CCC4)cc1,20,17,7,6,94,6
CCOC(=O)C1(CC2CCCCO2)CCN(S(=O)(=O)c2c(C)nn(C)c2C)CC1 (stereo unspecified),7,1,2,-3,109,1
CC1(C)CC(=O)c2cnc(N3CCc4ccccc43)nc2C1,-3,1,22,-11,·,-9
O=c1c2ccccc2nnn1CSc1ccccc1,9,-5,60*,7,78,2
COc1ccc(NC(=O)Cc2ccccc2F)cn1,13,15,6,23,97,50*
COc1ccc(NC(=O)c2sccc2-n2cccc2)cc1,6,-8,26,-3,80,1
COc1ccc2c3n([n+]([O-])c2c1)CCN=C3c1cc(Cl)c(N)c(Cl)c1,·,·,69*,·,·,·
COc1ccc(OC)c(S(=O)(=O)NCc2cc(-c3ccccc3)no2)c1,·,·,51*,·,·,·
CN(C)S(=O)(=O)Oc1ccsc1C(=O)Nc1cccc(Cl)c1Cl,2,-4,60*,-4,105,-6
CN(CC(=O)N1CCCC1)S(=O)(=O)c1ccc2ccccc2c1,14,2,1,5,101,·
Cc1noc(C)c1COC(=O)CCCc1c[nH]c2ccccc12,13,-8,17,-2,134*,2
Cc1cc(C(=O)N/N=C/c2cn[nH]c2-c2ccccc2)cs1,5,-5,96*,13,100,1
COc1cc2c(cc1NC(=O)C(c1ccccc1)c1ccccc1)CCCC2,17,-4,6,4,105,1
